According to ChEMBL document CHEMBL5584363, “Euphane and Tirucallane Triterpenes with Trypanocidal Activity from Euphorbia desmondii” (J Nat Prod, 2024):
Active and inactive are the calls of the source. No cut-off for these calls is given here.

Columns and labels:
[1] = system: Trypanosoma cruzi; assay: Antitrypanosomal activity against Trypanosoma cruzi trypomastigotes Y (ATCC 50832) expressing GFP infected in CCL39 cells assessed as reduction in parasite replication measured after 1 hr by microscopy; type: functional, organism-based
How it was run: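 CCL39 fibroblasts seeded at 20,000 cells/mL and left to adhere 24 h. Infected with trypomastigotes at multiplicity 10. Next day free parasites washed off and compound added in RPMI with 2% hiFBS. On day 4 after infection, cells fixed in 4% paraformaldehyde for 1 h and imaged by brightfield and GFP fluorescence microscopy.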

[2] = system: Trypanosoma cruzi; assay: Antitrypanosomal activity against Trypanosoma cruzi […] Y (ATCC 50832) expressing GFP infected in mouse RAW264.7 cells assessed as inhibition of parasite replication measured after 6 days by FACS analysis; type: functional, organism-based; details: time 6.0 day
How it was run: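 RAW264.7 cells seeded at 40,000 or 10,000 cells/mL and left to adhere 24 h. Infected with swim-out trypomastigotes at multiplicity 10. Next day free parasites washed off and compound added in RPMI with 2% FBS. After 6 days, released GFP parasites fixed in 4% paraformaldehyde 1 h and counted by FACS. Run in triplicate with DMSO and benznidazole controls.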

[3] = Selectivity index, ratio of IC50 for mouse RAW264.7 cells to IC50 for antitrypanosomal activity against Trypanosoma cruzi […] Y (ATCC 50832) expressing GFP infected in mouse RAW264.7 cells assessed as inhibition of parasite replication; type: toxicity, cell-based; details: read-out: Ratio IC50
[4] = Effect on Trypanosoma cruzi epimastigotes Y (ATCC 50832) expressing GFP proliferation assessed as increase in cell proliferation at 0.3 uM incubated for 72 hrs by XTT assay relative to control; type: functional
How it was run: (§1)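 Y-strain epimastigotes kept in LIT medium with 10% heat-inactivated FBS at 28 °C; log-phase cells used. 1.5 × 10^5 parasites per well. Exposure at 10 μM (screen) or six concentrations from 10–0.3 μM for 72 h at 28 °C, with benznidazole control. XTT/PMS added for 2.5 h at 28 °C, then MeOH fixation and A490. Viability given as % of vehicle, or IC50. Triplicate, at least two independent experiments.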

[5] = Cytotoxicity against mouse RAW264.7 cells assessed as reduction in cell viability; type: toxicity, cell-based
[6] = system: Trypanosoma cruzi; assay: Antitrypanosomal activity against Trypanosoma cruzi epimastigotes Y (ATCC 50832) expressing GFP incubated for 72 hrs by XTT assay; type: functional, organism-based; how it was run: as §1
[7] = Selectivity index, ratio of IC50 for mouse RAW264.7 cells to IC50 for antitrypanosomal activity against Trypanosoma cruzi epimastigotes Y (ATCC 50832) expressing GFP; type: toxicity; details: read-out: Ratio IC50
[8] = system: Trypanosoma cruzi; assay: Antitrypanosomal activity against Trypanosoma cruzi epimastigotes Y (ATCC 50832) expressing GFP at 10 uM incubated for 72 hrs by XTT assay; type: functional, organism-based; how it was run: as §1

Structure (SMILES)	Activity [1]	inhibition [2]	selectivity ratio [3]	Activity [4] [%]	IC50 [5] [µM]	IC50 [6] [µM]	selectivity ratio [7]	Activity [8]
C[C@H](C/C=C/C(C)(C)OO)[C@@H]1CC[C@]2(C)C3=C(CC[C@@]12C)[C@@]1(C)CC[C@H](O)C(C)(C)[C@@H]1CC3=O	Active	Dose-Dependent Effect	> 10	–	–	–	–	–
CC(=O)CCC[C@H](C)[C@@H]1CC[C@]2(C)C3=C(C(=O)C[C@@]12C)[C@@]1(C)CC[C@H](O)C(C)(C)[C@@H]1CC3=O	–	–	–	15	24.4	3.7	6.6	Active
CC(C)=CCC[C@@H](C)[C@@H]1CC[C@]2(C)C3=C(C(=O)C[C@@]12C)[C@@]1(C)CC[C@H](O)C(C)(C)[C@@H]1C[C@H]3O	–	–	–	15	–	–	–	Active
C[C@@H](C/C=C/C(C)(C)OO)[C@@H]1CC[C@]2(C)C3=C(C(OO)C[C@@]12C)[C@@]1(C)CC[C@H](O)C(C)(C)[C@@H]1CC3=O (some centres not stated)	–	–	–	15	–	–	–	Active
